Results: ChEMBL document CHEMBL4028914, “Structure-Based Design of 6-Chloro-4-aminoquinazoline-2-carboxamide Derivatives as Potent and Selective p21-Activated Kinase 4 (PAK4) Inhibitors” (J Med Chem, 2018)
Active and inactive are the calls of the source. The rule behind the calls is not given here.

Assays:
[1] = biological target: T1, Serine/threonine-protein kinase PAK 4 (Homo sapiens, UniProt O96013); assay: Inhibition of GST-tagged human PAK4 (295 to 591 residues) expressed in Baculovirus expression system at 0.1 uM by Z'-Lyte assay relative to control
Target sequence in this assay (O96013 whole entry, looked up, the tested form may be a part): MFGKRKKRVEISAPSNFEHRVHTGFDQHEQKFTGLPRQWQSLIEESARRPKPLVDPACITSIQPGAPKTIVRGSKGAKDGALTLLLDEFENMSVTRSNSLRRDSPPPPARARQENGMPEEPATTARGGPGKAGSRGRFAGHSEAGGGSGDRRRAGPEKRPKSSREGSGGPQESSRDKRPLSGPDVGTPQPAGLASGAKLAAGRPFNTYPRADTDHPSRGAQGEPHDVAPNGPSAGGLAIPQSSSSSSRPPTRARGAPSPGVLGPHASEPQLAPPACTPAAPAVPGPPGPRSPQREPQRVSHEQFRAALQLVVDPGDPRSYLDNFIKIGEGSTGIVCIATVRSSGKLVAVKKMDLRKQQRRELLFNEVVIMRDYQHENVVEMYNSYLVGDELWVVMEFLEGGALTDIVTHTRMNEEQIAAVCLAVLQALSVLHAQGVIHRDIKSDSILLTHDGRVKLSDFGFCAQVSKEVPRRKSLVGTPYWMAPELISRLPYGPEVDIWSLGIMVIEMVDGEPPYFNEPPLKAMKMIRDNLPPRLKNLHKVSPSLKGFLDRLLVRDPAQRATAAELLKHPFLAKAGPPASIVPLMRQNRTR

A549 [2] = assay: Antiproliferative activity against human A549 cells up to 72 hrs by MTT assay; type: functional, cell-based
A549 [3] = assay: Antimigratory activity against human A549 cells at 0.5 to 10 uM after 24 hrs by transwell assay; type: functional, cell-based
Homo sapiens = organism: Homo sapiens; assay: Selectivity index, ratio of Ki for human PAK1 to Ki for human PAK4
How it was run: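 Ratio of PAK1 Ki to PAK4 Ki, both taken from the FRET-based Z′-Lyte assay.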

NCI-H460 [4] = assay: Antimigratory activity against human NCI-H460 cells at 0.5 to 10 uM after 24 hrs by transwell assay; type: functional, cell-based
A549 [5] = assay: Antiinvasive activity against human A549 cells at 0.5 to 10 uM after 24 hrs by transwell assay; type: functional, cell-based
NCI-H460 [6] = assay: Antiinvasive activity against human NCI-H460 cells at 0.5 to 10 uM after 24 hrs by transwell assay; type: functional, cell-based
HEK293 [7] = assay: Antimigratory activity against human HEK293 cells at 0.5 to 10 uM after 24 hrs by transwell assay; type: functional, cell-based
HEK293 [8] = assay: Antiinvasive activity against human HEK293 cells at 0.5 to 10 uM after 24 hrs by transwell assay; type: functional, cell-based
[9] = biological target: T1, Serine/threonine-protein kinase PAK 4; assay: Inhibition of human PAK4 in human A549 cells assessed as decrease in MMP2 expression up to 10 uM by Western blotting method; type: cell-based
Target sequence in this assay (O96013 whole entry, looked up, the tested form may be a part): as above

[10] = biological target: T1, Serine/threonine-protein kinase PAK 4; assay: Inhibition of human PAK4 in human A549 cells assessed as decrease in phosphorylation levels of LIMK1 by Western blotting method; type: cell-based
Target sequence in this assay (O96013 whole entry, looked up, the tested form may be a part): as above

[11] = biological target: T1, Serine/threonine-protein kinase PAK 4; assay: Inhibition of human PAK4 in human A549 cells assessed as decrease in phosphorylation of GEF-H1 at Ser810 residue up to 10 uM by Western blotting method; type: cell-based
Target sequence in this assay (O96013 whole entry, looked up, the tested form may be a part): as above

[12] = biological target: T1, Serine/threonine-protein kinase PAK 4; assay: Inhibition of human PAK4 in human A549 cells assessed as decrease in phosphorylation levels of cofilin by Western blotting method; type: cell-based
Target sequence in this assay (O96013 whole entry, looked up, the tested form may be a part): as above

[13] = biological target: T1, Serine/threonine-protein kinase PAK 4; assay: Inhibition of human PAK4 in human A549 cells assessed as decrease in phosphorylation levels of PAK4 at Ser474 residue by Western blot method; type: cell-based
Target sequence in this assay (O96013 whole entry, looked up, the tested form may be a part): as above

A549 [14] = assay: Antimigratory activity against human A549 cells at 0.5 to 10 uM after 48 hrs by wound healing assay; type: functional, cell-based
[15] = biological target: T1, Serine/threonine-protein kinase PAK 4; assay: Inhibition of human PAK4 kinase domain using coumarin and fluorescein-labeled ser/thr20 peptide as substrate preincubated for 15 mins followed by ATP addition measured after 60 mins by Z'-Lyte assay
Target sequence in this assay (O96013 whole entry, the tested form may be a part): as the sequence (O96013 whole entry, looked up, the tested form may be a part) above

[16] = biological target: T1, Serine/threonine-protein kinase PAK 4; assay: Binding affinity to biotin-labeled human truncated PAK4 kinase domain by surface plasmon resonance assay
How it was run: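 Binding to the truncated PAK4 was measured by SPR with multiconcentration kinetic analysis. Kd was taken from a 1:1 binding model fit.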
Target sequence in this assay (O96013 whole entry, the tested form may be a part): as the sequence (O96013 whole entry, looked up, the tested form may be a part) above

[17] = biological target: T2, Serine/threonine-protein kinase PAK 1 (Homo sapiens, UniProt Q13153); assay: Inhibition of human PAK1 kinase domain using coumarin and fluorescein-labeled ser/thr19 peptide as substrate preincubated for 15 mins followed by ATP addition measured after 60 mins by Z'-Lyte assay
T2 sequence (Q13153 whole entry, the tested form may be a part): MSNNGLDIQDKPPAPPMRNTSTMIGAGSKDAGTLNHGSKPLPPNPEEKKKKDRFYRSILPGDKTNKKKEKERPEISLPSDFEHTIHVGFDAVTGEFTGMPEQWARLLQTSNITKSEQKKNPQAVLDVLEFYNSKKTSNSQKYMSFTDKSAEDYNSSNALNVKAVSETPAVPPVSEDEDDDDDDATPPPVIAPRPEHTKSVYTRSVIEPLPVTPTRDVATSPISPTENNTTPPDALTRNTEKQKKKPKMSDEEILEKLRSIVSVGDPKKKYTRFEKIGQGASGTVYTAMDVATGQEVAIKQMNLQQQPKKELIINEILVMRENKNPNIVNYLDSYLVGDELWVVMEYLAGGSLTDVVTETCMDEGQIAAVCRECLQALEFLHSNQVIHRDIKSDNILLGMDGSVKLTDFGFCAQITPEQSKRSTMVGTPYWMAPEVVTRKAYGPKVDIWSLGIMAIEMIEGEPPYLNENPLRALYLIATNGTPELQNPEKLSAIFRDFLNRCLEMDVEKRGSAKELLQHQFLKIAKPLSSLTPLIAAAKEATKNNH
How it was run: (§1)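 FRET-based Z′-Lyte kinase assay run per the kit instructions. Ki values are the average of at least two duplicate experiments; SEM < ±20%.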

[18] = biological target: T1, Serine/threonine-protein kinase PAK 4; assay: Binding affinity to human truncated PAK4 kinase domain assessed as change in melting temperature at 20 uM by SYPRO orange dye based differential scanning fluorimetry
How it was run: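 Melting-temperature shift of the compound–truncated PAK4 complex was measured by differential scanning fluorimetry, relative to the truncated PAK4 protein alone.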

[19] = biological target: T1, Serine/threonine-protein kinase PAK 4; assay: Inhibition of GST-tagged human PAK4 (295 to 591 residues) expressed in Baculovirus expression system by Z'-Lyte assay; how it was run: as §1
Target sequence in this assay (O96013 whole entry, the tested form may be a part): as the sequence (O96013 whole entry, looked up, the tested form may be a part) above

[20] = biological target: Serine/threonine-protein kinase PAK 5 (Homo sapiens, UniProt Q9P286); assay: Inhibition of full length recombinant human His-tagged PAK5 […] expressed in Baculovirus expression system by Z'-Lyte assay
Chain of Serine/threonine-protein kinase PAK 5 (Q9P286 whole entry): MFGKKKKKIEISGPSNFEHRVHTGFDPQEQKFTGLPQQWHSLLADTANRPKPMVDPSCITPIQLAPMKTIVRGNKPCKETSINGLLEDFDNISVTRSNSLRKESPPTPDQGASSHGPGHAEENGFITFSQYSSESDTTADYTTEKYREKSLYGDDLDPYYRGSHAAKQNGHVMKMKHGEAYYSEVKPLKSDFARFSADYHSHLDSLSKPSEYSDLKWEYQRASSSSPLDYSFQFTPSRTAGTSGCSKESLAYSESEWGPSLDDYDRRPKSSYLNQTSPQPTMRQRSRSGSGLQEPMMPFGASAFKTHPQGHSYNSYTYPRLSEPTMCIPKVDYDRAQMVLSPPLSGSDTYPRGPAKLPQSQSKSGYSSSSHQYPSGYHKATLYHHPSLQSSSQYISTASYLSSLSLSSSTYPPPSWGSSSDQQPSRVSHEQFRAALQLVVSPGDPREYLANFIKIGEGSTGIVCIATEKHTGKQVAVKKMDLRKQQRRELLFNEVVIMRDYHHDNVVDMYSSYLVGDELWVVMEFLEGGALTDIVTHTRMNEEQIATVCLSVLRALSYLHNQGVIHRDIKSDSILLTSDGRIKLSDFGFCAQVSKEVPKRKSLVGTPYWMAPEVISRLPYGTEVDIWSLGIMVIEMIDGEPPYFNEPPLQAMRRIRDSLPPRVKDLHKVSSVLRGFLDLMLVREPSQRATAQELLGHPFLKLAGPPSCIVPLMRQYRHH

[21] = biological target: T1, Serine/threonine-protein kinase PAK 4; assay: Inhibition of PAK4 (unknown origin) using histone H3 as substrate
Target sequence in this assay (O96013 whole entry, the tested form may be a part): as the sequence (O96013 whole entry, looked up, the tested form may be a part) above

[22] = biological target: T2, Serine/threonine-protein kinase PAK 1; assay: Inhibition of PAK1 (unknown origin)

Structure (SMILES) | Ratio Ki (Homo sapiens) | Ki [15] [nM] | Ki [17] [nM] | also measured
C[C@@H]1CN(C(=O)c2nc(Nc3cc(C4CC4)[nH]n3)c3cc(Cl)ccc3n2)CCN1 [listing 1 of 2 here] | 346 |  |  | inhibition [1]: > 80%; Activity (A549 [2]): Active; Activity (A549 [3]): Active; Activity (NCI-H460 [4]): inactive; Activity (A549 [5]): Active; Activity (NCI-H460 [6]): inactive; Activity (HEK293 [7]): inactive; Activity (HEK293 [8]): inactive; inhibition [9]: Active; inhibition [10]: Dose-dependent effect; inhibition [11]: Active; inhibition [12]: Dose-dependent effect; inhibition [13]: Dose-dependent effect; Activity (A549 [14]): Active
O=C(c1nc(Nc2cc(C3CC3)[nH]n2)c2cc(Cl)ccc2n1)N1CCNCC1 | 172 | 16 | 2750 | Kd [16]: 16 nM
Cc1cc(Nc2nc(C(=O)N3CC(C)NC(C)C3)nc3ccc(Cl)cc23)n[nH]1 (mixture of isomers) |  | 119 |  | 
Cn1cnc(Nc2nc(N3CCC(N)CC3)nc3ccc(Cl)cc23)c1 | > 14 | 710 | > 10000 | ΔTm [18]: 0.5 °C; Kd [16]: 156 nM
Cc1cc(Nc2nc(C(=O)N3CCOCC3)nc3ccc(Cl)cc23)n[nH]1 |  | 2170 |  | Kd [16]: 1940 nM
Cc1cc(Nc2nc(C(=O)N3CCNCC3)nc3ccc(Cl)cc23)n[nH]1 | > 222 | 45 | > 10000 | Kd [16]: 66 nM
C[C@@H]1CN(C(=O)c2nc(Nc3cc(C4CC4)[nH]n3)c3ccc(Cl)cc3n2)CCN1 | 57 | 7 | 401 | 
C[C@@H]1CNCCN1C(=O)c1nc(Nc2cc(C3CC3)[nH]n2)c2cc(Cl)ccc2n1 | 122 | 17 | 2080 | 
C[C@H]1CNCCN1C(=O)c1nc(Nc2cc(C3CC3)[nH]n2)c2cc(Cl)ccc2n1 | 15 | 26 | 383 | 
Cc1cc(Nc2nc(C(=O)N3CCC(N)CC3)nc3ccc(Cl)cc23)n[nH]1 |  | 354 |  | 
Cc1cc(Nc2nc(C(=O)N3CCNC[C@@H]3C)nc3ccc(Cl)cc23)n[nH]1 | > 21 | 218 | > 4520 | 
NC1CCN(c2nc(Nc3cn(-c4ccccc4)cn3)c3cc(Cl)ccc3n2)CC1 |  | 1440 |  | 
NC1CCN(c2nc(Nc3cc(C4CC4)[nH]n3)c3cc(Cl)ccc3n2)CC1 | 19 | 16 | 288 | Kd [16]: 6 nM
NC1CCN(c2nc(Nc3cn(C4CC4)cn3)c3cc(Cl)ccc3n2)CC1 |  | 652 |  | 
C[C@@H]1CN(C(=O)c2nc(Nc3cc(C4CC4)[nH]n3)c3ccccc3n2)CCN1 | 63 | 17 | 1070 | 
CNC1CCN(C(=O)c2nc(Nc3cc(C)[nH]n3)c3cc(Cl)ccc3n2)CC1 |  | 672 |  | 
COc1ccc2nc(C(=O)N3CCN[C@H](C)C3)nc(Nc3cc(C4CC4)[nH]n3)c2c1 | > 126 | 36 | > 4520 | 
C[C@@H]1CN(C(=O)c2nc(Nc3cc(C4CC4)[nH]n3)c3cc(F)ccc3n2)CCN1 | 31 | 16 | 503 | 
Cc1cc(Nc2nc(C(=O)N3CCN[C@@H](C)C3)nc3ccc(Cl)cc23)n[nH]1 | > 15 | 306 | > 4520 | 
Cc1cc(Nc2nc(C(=O)N3CCC(O)CC3)nc3ccc(Cl)cc23)n[nH]1 |  | 3820 |  | 

Structure (SMILES) | Ratio Ki (Homo sapiens) | Ki [15] [nM] | Ki [17] [nM] | also measured
Cc1cc(Nc2nc(C(=O)N3CCC(C)(N)CC3)nc3ccc(Cl)cc23)n[nH]1 |  | 674 |  | 
Cc1cc(Nc2nc(C(=O)NC3CNC3)nc3ccc(Cl)cc23)n[nH]1 |  | 782 |  | 
CC1CN(C(=O)c2nc(Nc3cc(C4CC4)[nH]n3)c3cc(Cl)ccc3n2)CC(C)N1 (mixture of isomers) | > 40 | 114 | > 4520 | 
C[C@@H]1CN(C(=O)c2nc(Nc3cc(C4CC4)[nH]n3)c3cc(Br)ccc3n2)CCN1 | 190 | 11 | 2080 | 
Cc1cc(Nc2nc(C(=O)N(C)C3CCCNC3)nc3ccc(Cl)cc23)n[nH]1 (racemic) |  | 1630 |  | 
Cc1cc(Nc2nc(C(=O)N3CCC(C)(O)CC3)nc3ccc(Cl)cc23)n[nH]1 |  | 3890 |  | 
Cc1cc(Nc2nc(C(=O)N3CCN[C@H](C)C3)nc3ccc(Cl)cc23)n[nH]1 | > 196 | 51 | > 10000 | 
Cc1cc(Nc2nc(C(=O)N(C)C3CCNCC3)nc3ccc(Cl)cc23)n[nH]1 |  | 576 |  | 
Cc1cc(Nc2nc(C(=O)N3CCNC(=O)C3)nc3ccc(Cl)cc23)n[nH]1 |  | 2410 |  | 
Cc1cc(Nc2nc(N3CCC(N)CC3)nc3ccc(Cl)cc23)n[nH]1 | 18 | 99 | 1890 | Kd [16]: 43 nM
Cc1cc(Nc2nc(C(=O)N3CCN(C)CC3)nc3ccc(Cl)cc23)n[nH]1 |  | 768 |  | 
Cc1cc(Nc2nc(C(=O)N3CCNC[C@H]3C)nc3ccc(Cl)cc23)n[nH]1 | > 30 | 151 | > 4520 | 
Cc1cc(Nc2nc(C(=O)NC3CCNCC3)nc3ccc(Cl)cc23)n[nH]1 |  | 325 |  | 
CC[C@@H]1CN(C(=O)c2nc(Nc3cc(C4CC4)[nH]n3)c3cc(Cl)ccc3n2)CCN1 | 61 | 6 | 368 | 
CC(C)n1cnc(Nc2nc(N3CCC(N)CC3)nc3ccc(Cl)cc23)c1 |  | 884 |  | 
NC1CCN(c2nc(Nc3cc(-c4ccccc4)[nH]n3)c3cc(Cl)ccc3n2)CC1 |  | 256 |  | 
CC(C)c1cc(Nc2nc(N3CCC(N)CC3)nc3ccc(Cl)cc23)n[nH]1 |  | 77 |  | 
C[C@@H]1CN(C(=O)c2nc(Nc3cc(C4CC4)[nH]n3)c3cc(Cl)ccc3n2)CCN1 [listing 2 of 2 here] |  |  | 3110 | IC50 [19]: 11.1 nM; IC50 [20]: 15 nM
COc1cccc(Nc2nc(NCC3CCCO3)c3ccccc3n2)c1 (configuration not stated) |  |  |  | IC50 [21]: 14900 nM; IC50 [22]: 48400 nM
C[C@H]1CN(C(=O)c2nc(Nc3cc(C4CC4)[nH]n3)c3cc(Cl)ccc3n2)CCN1 | 25 | 28 | 690 | 
